GI50 and inhibition data for 40 molecules are collected here from ChEMBL document CHEMBL4316633, “The Antiangiogenic Activity of Naturally Occurring and Synthetic Homoisoflavonoids from the Hyacinthaceae ( sensu APGII)” (J Nat Prod, 2019).

The structures appear in SMILES notation.

Series [1] is described as follows: Antiproliferative activity against HREC assessed as reduction in cell number incubated for 44 hrs by alamar blue based fluorescence assay. The series is classed as functional. To be noted: Homo sapiens. (In general: Resazurin is reduced to fluorescent resorufin, in cell work by metabolically active cells.)
Series [2] can be described thus: Cytotoxicity against human 92-1 cells assessed as reduction in cell number incubated for 44 hrs by alamar blue based fluorescence assay.
Series [3] is described as follows: Cytotoxicity against human Y79 cells assessed as reduction in cell number incubated for 44 hrs by alamar blue based fluorescence assay.
The nature of series [4]: Antiproliferative activity against human ARPE19 assessed as reduction in cell number incubated for 44 hrs by alamar blue based fluorescence assay. To be noted: ARPE-19 cells.
Series [5] is described as follows: Antiproliferative activity against HUVEC assessed as reduction in cell number incubated for 44 hrs by alamar blue based fluorescence assay. To be noted: human, HUVEC cells. Put shortly:
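Primary endothelial cells (HRECs, HUVECs; passage 5–8) in EGM-2; 2,500 cells seeded, 24 h at 37°C, 5% CO2, then compounds 0.5 nM–500 μM for 44 h. alamarBlue added 4 h, fluorescence ex 560/em 590 nm.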

The species named for a further series is Homo sapiens. Kind of series: Antiangiogenic activity against HREC assessed as reduction in tube formation incubated for 8 hrs by matrigel based tube formation assay. It is filed as functional. The method, boiled down: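 HRECs (passage 5–8), 15,000 cells in EGM-2 medium, plated on Matrigel basement membrane coat with DMSO vehicle or graded compound concentrations; SH-11037 as positive control. Images taken after 8 h; tubule length quantified by Angiogenesis Analyzer macros and expressed relative to DMSO control. Mean ± SEM, n=3–6 wells, duplicate experiments; one-way ANOVA with Dunnett's test.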

Take `COc1ccc(/C=C2\COc3cc(OC)c(OC)c(OC)c3C2=O)cc1O`: the GI50 (usually the concentration at which growth is held to half of that of the control) in series [1] was found to be 2.2 µM. Moreover, the GI50 at 44 h in series [2] stood at 8.2 µM; in series [3], 23 µM; in series [4], 1.3 µM.

With `COc1ccc(C[C@@H]2COc3cc(O)cc(O)c3C2=O)cc1`, the GI50 in series [1] is over 100 µM. The GI50 at 44 h in series [5], in series [2] and in series [3] was over 100 µM each time.

On to `COc1ccc(CC2(O)COc3cc(O)cc(O)c3C2=O)cc1` (configuration not stated), for which the 50% growth inhibitory concentration (GI50) in series [1] was over 100 µM. The GI50 at 44 h in series [5], in series [2] and in series [3] was over 100 µM each time.

Turning to `COc1cc(O)c2c(c1)OC[C@]1(Cc3c1cc(OC)c(OC)c3OC)C2=O`, in series [1], the GI50 is over 100 µM. Besides, the GI50 at 44 h in series [5], in series [2] and in series [3] was over 100 µM each time.

For the molecule `COc1cc2c(cc1O)C[C@]21COc2cc(O)cc(O)c2C1=O`, the GI50 in series [1] was over 100 µM. For the same molecule, the concentration for 50% growth inhibition (GI50) at 44 h in series [5], in series [2] and in series [3] was over 100 µM throughout.

`O=C1/C(=C/c2ccc(O)cc2)COc2cc(O)cc(O)c21`: the concentration for 50% growth inhibition (GI50) in series [1] was found to be 60 µM. In addition, the GI50 at 44 h in series [2], in series [3] and in series [4] was over 100 µM each time.

Turning to `O=C1c2c(O)cc(O)cc2OC[C@]12Cc1cc3c(cc12)OCO3`, the GI50 in series [1] was over 100 µM. Moreover, the GI50 at 44 h in series [5], in series [2] and in series [3] was over 100 µM throughout.

With `COc1cc2c(cc1O)C[C@]21COc2cc(OC(C)=O)cc(OC(C)=O)c2C1=O`, the GI50 in series [1] is over 100 µM. Besides, the GI50 at 44 h in series [5], in series [2] and in series [3] was over 100 µM in each case.

Consider `CC(=O)Oc1cc(O)cc2c1C(=O)/C(=C/c1ccc(O)c(O)c1)CO2`, for which, in series [1], the GI50 was 1.4 µM. Further, the GI50 at 44 h was 5 µM in series [5], over 100 µM in series [2] and 2.5 µM in series [3]. Moreover, the inhibition entry in the series listed under Homo sapiens was “Dose-dependent effect”.

Consider `COc1ccc(/C=C2\COc3c(OC)c(O)cc(O)c3C2=O)cc1`, for which, in series [1], the GI50 is over 100 µM. The GI50 at 44 h in series [2], in series [3] and in series [4] was over 100 µM in each case.

As for `COc1ccc(C[C@H]2COc3cc(OC(C)=O)cc(OC(C)=O)c3C2=O)cc1O`, the concentration for 50% growth inhibition (GI50) in series [1] was over 100 µM. For the same molecule, the GI50 at 44 h in series [5] is 92 µM; in series [2], over 100 µM; in series [3], over 100 µM.

Turning to `O=C1c2c(O)cc(O)cc2OC[C@H]1Cc1ccc(O)c(O)c1`, in series [1], the GI50 is over 100 µM. Moreover, the GI50 at 44 h in series [5], in series [2] and in series [3] was over 100 µM in each case.

Consider `COc1cc2c(cc1O)[C@@]1(COc3cc(O)cc(O)c3C1=O)C2`, for which the concentration for 50% growth inhibition (GI50) in series [1] was over 100 µM. The concentration for 50% growth inhibition (GI50) at 44 h in series [5], in series [2] and in series [3] was over 100 µM throughout.

With `COc1cc(OC(C)=O)cc2c1C(=O)/C(=C/c1ccc(OC(C)=O)cc1)CO2`, the GI50 in series [1] was 96 µM. The concentration for 50% growth inhibition (GI50) at 44 h in series [5] is 43 µM; in series [2], over 100 µM; in series [3], over 100 µM.

Consider `COc1ccc(/C=C2\COc3cc(OC(C)=O)c(O)c(O)c3C2=O)cc1OC(C)=O`, for which, in series [1], the GI50 was 16 µM. Also, the figures for the GI50 at 44 h in series [5], in series [2] and in series [3] were 11 µM, 69 µM and 29 µM, respectively. Further, in the series filed under Homo sapiens, the inhibition entry was “Dose-dependent effect”.

For the molecule `CC(=O)Oc1cc(C[C@H]2COc3cc(O)cc(O)c3C2=O)ccc1O`, the GI50 in series [1] is over 100 µM. Moreover, the GI50 at 44 h in series [5], in series [2] and in series [3] was over 100 µM each time.

Turning to `COc1c(O)c(OC)c2c(c1O)OC[C@@H](Cc1ccc(O)cc1)C2=O`, the GI50 in series [1] was over 100 µM. Besides, the GI50 at 44 h in series [2], in series [3] and in series [4] was over 100 µM in each case.

As to `COc1c(O)cc(O)c2c1OC/C(=C\c1ccc(O)cc1)C2=O`, in series [1], the GI50 worked out at 40 µM. Further, the GI50 at 44 h in series [5], in series [2] and in series [3] was over 100 µM in each case.

Turning to `COc1c(O)cc2c(c1O)C(=O)[C@H](Cc1ccc(O)cc1)CO2`, the GI50 in series [1] was over 100 µM. Further, the 50% growth inhibitory concentration (GI50) at 44 h in series [5], in series [2] and in series [3] was over 100 µM in each case.

As to `COc1cc(O)cc2c1C(=O)[C@H](Cc1ccc(O)c(O)c1)CO2`, in series [1], the GI50 is over 100 µM. The 50% growth inhibitory concentration (GI50) at 44 h in series [5] was 14 µM; in series [2] it was over 100 µM; in series [3], 25 µM.

`O=C1c2c(O)cc(O)cc2OC[C@H]1Cc1ccc(O)cc1`: the GI50 in series [1] was over 100 µM. Moreover, the GI50 at 44 h in series [5], in series [2] and in series [3] was over 100 µM throughout.

As for `COc1cc(OC)c2c(c1)OC/C(=C\c1ccc(SC)cc1)C2=O`, the GI50 in series [1] came out at 2.5 µM. Moreover, the GI50 at 44 h in series [2] is over 100 µM; in series [3], 2 µM; in series [4], 48 µM.

As to `COc1ccc(C[C@]2(O)COc3cc(OC)cc(O)c3C2=O)cc1`, in series [1], the GI50 was 64 µM. For the same molecule, the GI50 at 44 h in series [2], in series [3] and in series [4] was over 100 µM each time.

Take `COc1c(O)cc2c(c1O)C(=O)/C(=C/c1ccc(O)c(O)c1)CO2`: the concentration for 50% growth inhibition (GI50) in series [1] is over 100 µM. The GI50 at 44 h in series [2], in series [3] and in series [4] was over 100 µM each time.

Take `O=Cc1ccc(O)cc1` [4-HYDROXYBENZALDEHYDE]: in series [1], the concentration for 50% growth inhibition (GI50) is over 100 µM. Besides, the GI50 at 44 h in series [5], in series [2] and in series [3] was over 100 µM throughout.

With `COc1ccc(CC2COc3cc(OC)c(OC)c(OC)c3C2=O)cc1O` (racemic), in series [1], the GI50 was determined as 0.21 µM. Moreover, the GI50 at 44 h in series [2], in series [3] and in series [4] was over 100 µM throughout.

Regarding `COc1cc(O)c2c(c1)OC[C@]1(Cc3c1cc(OC)c(OC)c3O)C2=O`, the GI50 in series [1] was over 100 µM. For the same molecule, the GI50 at 44 h in series [5], in series [2] and in series [3] was over 100 µM each time.

As for `COc1cc(O)cc(OC)c1C(=O)/C=C/c1ccc(O)cc1`, in series [1], the GI50 is over 100 µM. Besides, the GI50 at 44 h in series [5] and in series [3] was over 100 µM in each case.

For `COc1c(O)cc2c(c1O)C(=O)[C@H](Cc1ccc(O)c(O)c1)CO2`, in series [1], the GI50 was over 100 µM. For the same molecule, the GI50 at 44 h in series [2], in series [3] and in series [4] was over 100 µM each time.

For the molecule `COc1cc2c(cc1O)C[C@]21COc2cc(OC(C)=O)cc(O)c2C1=O`, in series [1], the GI50 was over 100 µM. Also, the GI50 at 44 h in series [5], in series [2] and in series [3] was over 100 µM throughout.

As for `O=C1CCOc2cc(O)cc(O)c21`, in series [1], the GI50 was over 100 µM. The GI50 at 44 h in series [5], in series [2] and in series [3] was over 100 µM in each case.

Regarding `COc1cc(O)cc2c1C(=O)[C@H](Cc1ccc(O)cc1)CO2`, the GI50 in series [1] is over 100 µM. Further, the 50% growth inhibitory concentration (GI50) at 44 h in series [5], in series [2] and in series [3] was over 100 µM each time.

Regarding `O=C1/C(=C/c2ccc(O)c(O)c2)COc2cc(O)cc(O)c21`, in series [1], the GI50 was over 100 µM. The GI50 at 44 h in series [2], in series [3] and in series [4] was over 100 µM each time.

As for `COc1ccc(C[C@@H]2COc3c(OC)c(O)cc(O)c3C2=O)cc1`, the GI50 in series [1] is over 100 µM. Besides, the GI50 at 44 h in series [2], in series [3] and in series [4] was over 100 µM each time.

Regarding `COc1ccc(C[C@]2(O)COc3cc(O)cc(O)c3C2=O)cc1`, the GI50 in series [1] was determined as 74 µM. Also, the GI50 at 44 h in series [2], in series [3] and in series [4] was over 100 µM throughout.

Turning to `COc1ccc2c(c1OC)OC/C(=C\c1ccc(SC)cc1)C2=O`, the GI50 in series [1] came out at 3.6 µM. The 50% growth inhibitory concentration (GI50) at 44 h in series [2] was over 100 µM; in series [3], 11 µM; in series [4], over 100 µM.

For `COc1ccc(/C=C2\COc3cc(O)c(O)c(O)c3C2=O)cc1O`, in series [1], the 50% growth inhibitory concentration (GI50) worked out at 17 µM. The GI50 at 44 h in series [5] was 41 µM; in series [2], over 100 µM; in series [3], 23 µM.

With `COc1c(O)cc(O)c2c1OC[C@@H](Cc1ccc(O)cc1)C2=O`, the GI50 in series [1] was 64 to 100 µM. Moreover, the concentration for 50% growth inhibition (GI50) at 44 h in series [5], in series [2], in series [3] and in series [4] was over 100 µM each time.

Take `COc1cc(O)cc2c1C(=O)/C(=C/c1ccc(O)c(O)c1)CO2`: the GI50 in series [1] was over 100 µM. In addition, the GI50 at 44 h in series [5], in series [2] and in series [3] was over 100 µM each time.

As for `COc1cc2c(c(OC)c1OC)C(=O)/C(=C/c1ccc(Cl)c(O)c1)CO2`, the GI50 in series [1] came to 0.11 µM. In addition, the 50% growth inhibitory concentration (GI50) at 44 h was 3.6 µM in series [2], 13 µM in series [3] and 0.73 µM in series [4].
